Numbering of substitutions follows the chain as printed. Entries after “also recorded” stand apart in the source; their conditions may differ. Peptide text beside a SMILES is read from it.
How the values were obtained:
Experiment in all cases: Ca2+ mobilization, mutated human receptor
Assay type in all cases: cell-based
[1] = target: T1, hTas1R2:S40T/D142E+hTas1R3 (Homo sapiens, UniProt Q8TE23, D142E/S40T); conditions: for calcium response to sweetener: aspartame 10mM, neotame 1mM, sucralose 2 mM, compared with hTas1R2/hTas1R3; for response in dose-response experiment: versus hTas1R2+hTas1R3
T1 sequence (Q8TE23 20-839 S40T/D142E): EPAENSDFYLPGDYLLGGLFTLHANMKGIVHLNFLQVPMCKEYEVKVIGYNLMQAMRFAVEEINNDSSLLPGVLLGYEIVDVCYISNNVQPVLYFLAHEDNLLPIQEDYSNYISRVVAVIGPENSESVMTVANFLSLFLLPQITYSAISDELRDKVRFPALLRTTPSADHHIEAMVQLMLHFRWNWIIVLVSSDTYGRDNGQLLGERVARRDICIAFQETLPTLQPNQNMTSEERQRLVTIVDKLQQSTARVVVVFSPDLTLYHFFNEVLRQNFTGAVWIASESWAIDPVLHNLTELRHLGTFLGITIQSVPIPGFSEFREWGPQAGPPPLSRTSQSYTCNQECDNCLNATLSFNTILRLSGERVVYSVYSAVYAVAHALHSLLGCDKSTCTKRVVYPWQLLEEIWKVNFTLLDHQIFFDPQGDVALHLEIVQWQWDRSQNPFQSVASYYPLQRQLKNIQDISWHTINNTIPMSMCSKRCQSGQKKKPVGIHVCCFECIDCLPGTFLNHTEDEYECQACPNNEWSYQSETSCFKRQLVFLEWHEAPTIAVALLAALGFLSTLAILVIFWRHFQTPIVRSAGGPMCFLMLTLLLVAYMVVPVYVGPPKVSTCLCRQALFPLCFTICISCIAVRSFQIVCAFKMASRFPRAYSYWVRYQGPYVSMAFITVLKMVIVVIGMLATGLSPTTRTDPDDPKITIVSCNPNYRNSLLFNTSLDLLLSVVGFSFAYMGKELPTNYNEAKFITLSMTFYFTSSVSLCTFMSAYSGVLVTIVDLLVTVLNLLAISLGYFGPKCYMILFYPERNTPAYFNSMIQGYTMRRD
T1 sequence (Q7RTX0 21-852 partner): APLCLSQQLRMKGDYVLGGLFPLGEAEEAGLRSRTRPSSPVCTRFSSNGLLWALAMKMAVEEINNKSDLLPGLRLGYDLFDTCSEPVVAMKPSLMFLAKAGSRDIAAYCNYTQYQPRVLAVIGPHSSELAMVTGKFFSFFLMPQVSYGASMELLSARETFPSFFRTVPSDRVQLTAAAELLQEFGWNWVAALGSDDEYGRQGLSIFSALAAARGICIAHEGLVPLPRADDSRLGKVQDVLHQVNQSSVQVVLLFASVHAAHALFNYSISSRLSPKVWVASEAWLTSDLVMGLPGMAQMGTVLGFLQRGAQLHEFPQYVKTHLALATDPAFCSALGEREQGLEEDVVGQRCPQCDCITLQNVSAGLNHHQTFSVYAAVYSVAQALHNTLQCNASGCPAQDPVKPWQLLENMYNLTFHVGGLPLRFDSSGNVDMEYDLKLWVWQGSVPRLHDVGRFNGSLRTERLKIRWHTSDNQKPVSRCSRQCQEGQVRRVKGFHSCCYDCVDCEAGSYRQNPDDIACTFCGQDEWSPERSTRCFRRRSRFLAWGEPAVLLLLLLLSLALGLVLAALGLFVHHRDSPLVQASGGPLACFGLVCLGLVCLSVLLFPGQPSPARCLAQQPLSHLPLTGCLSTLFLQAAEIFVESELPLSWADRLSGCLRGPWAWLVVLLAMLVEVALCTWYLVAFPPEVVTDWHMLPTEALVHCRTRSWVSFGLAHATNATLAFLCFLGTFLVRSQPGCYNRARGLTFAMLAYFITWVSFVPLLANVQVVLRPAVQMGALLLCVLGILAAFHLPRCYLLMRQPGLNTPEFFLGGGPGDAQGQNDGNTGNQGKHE

hTas1R2:D142E+hTas1R3 = hTas1R2:D142E+hTas1R3 (Homo sapiens, UniProt Q8TE23, D142E); conditions: aspartame 10mM, neotame 1mM, sucralose 2 mM; compared with hTas1R2/hTas1R3
hTas1R2:D142E+hTas1R3, sequence (Q8TE23 20-839 D142E, one chain of several): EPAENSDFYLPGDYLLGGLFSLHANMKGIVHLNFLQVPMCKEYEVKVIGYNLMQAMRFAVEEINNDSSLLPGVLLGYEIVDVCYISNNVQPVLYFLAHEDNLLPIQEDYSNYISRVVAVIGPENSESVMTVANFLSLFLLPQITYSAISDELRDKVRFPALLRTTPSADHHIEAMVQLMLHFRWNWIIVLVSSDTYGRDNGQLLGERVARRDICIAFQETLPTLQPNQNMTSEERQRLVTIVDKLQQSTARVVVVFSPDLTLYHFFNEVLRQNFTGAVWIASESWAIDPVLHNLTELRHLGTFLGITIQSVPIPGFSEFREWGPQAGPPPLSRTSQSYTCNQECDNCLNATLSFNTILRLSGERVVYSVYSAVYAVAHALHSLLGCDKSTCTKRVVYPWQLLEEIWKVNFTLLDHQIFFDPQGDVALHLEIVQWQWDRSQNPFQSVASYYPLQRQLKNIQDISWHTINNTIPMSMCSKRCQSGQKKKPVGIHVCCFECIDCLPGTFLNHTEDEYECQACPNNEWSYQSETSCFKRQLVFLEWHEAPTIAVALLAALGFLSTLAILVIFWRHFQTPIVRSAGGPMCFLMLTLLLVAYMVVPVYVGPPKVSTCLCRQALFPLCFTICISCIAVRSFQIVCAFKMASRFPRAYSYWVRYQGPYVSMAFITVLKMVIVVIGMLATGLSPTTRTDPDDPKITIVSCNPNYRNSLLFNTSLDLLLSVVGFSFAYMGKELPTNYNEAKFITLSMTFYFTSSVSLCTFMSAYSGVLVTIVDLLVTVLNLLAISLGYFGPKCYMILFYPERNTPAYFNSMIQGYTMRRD
How it was run: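 HEK293E cells grown at 37°C in Opti-MEM with 5% FBS and seeded at 50,000/well. Cells co-lipofected with Tas1R plasmids and Gα16-gust44 (0.06 μg each per well); medium changed at 20 h, assayed 24 h later. Cells loaded 1 h with Fluo-4 AM in HEPES-buffered HBSS. Tastant added at 30 s; fluorescence (ex 488/em 525 nm) read every 2 s for 150 s more. ΔF/F normalised to human receptor maximal sucralose response; mean ± SEM, three independent experiments.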

[2] = target: T2, hTas1R2:I67S/D142E+hTas1R3 (Homo sapiens, UniProt Q8TE23, D142E/I67S); conditions: for calcium response to sweetener: aspartame 10mM, neotame 1mM, sucralose 2 mM, compared with hTas1R2/hTas1R3; for response in dose-response experiment: versus hTas1R2+hTas1R3
T2 sequence (Q8TE23 20-839 I67S/D142E): T1 sequence (Q8TE23 20-839 S40T/D142E) with T21S, I48S
T2 sequence (Q7RTX0 21-852 partner): T1 sequence (Q7RTX0 21-852 partner)

[3] = HEK293E cells with Gα16-gust44, dose-response, calcium mobilization
[4] = ΔF/F normalized to maximum response of hTas1R2/hTas1R3 to neotame

COC(=O)[C@H](Cc1ccccc1)NC(=O)[C@@H](N)CC(=O)O [aspartame, L-α-aspartly-L-phenylalanine methyl ester] (H-Asp-Phe-OMe)
calcium response to sweetener [1]: abolished | response in dose-response experiment ([1]; dose-response): no responses | calcium response to sweetener (hTas1R2:D142E+hTas1R3): almost abolished; also recorded: abolishes the activity | calcium response to sweetener [2]: abolition | response in dose-response experiment ([2]; dose-response): no responses

COC(=O)[C@H](Cc1ccccc1)NC(=O)[C@H](CC(=O)O)NCCC(C)(C)C [neotame]
EC50 [1, 3]: 1.4 mM | calcium response to sweetener [1]: significantly reduced; also recorded: reduced the response to neotame by half | response in dose-response experiment ([1]; dose-response): weaker responses | Bottom (B) of sigmoid dose-response fit [1, 4]: 1.387 | Top (T) of sigmoid dose-response fit [1, 4]: 61.12 | calcium response to sweetener (hTas1R2:D142E+hTas1R3): significantly decreased | EC50 [2, 3]: 4.7 mM | calcium response to sweetener [2]: significant reduction | response in dose-response experiment ([2]; dose-response): weaker responses | Bottom (B) of sigmoid dose-response fit [2, 4]: −1.772 | Top (T) of sigmoid dose-response fit [2, 4]: 51.81
